# Source: PubChem BioAssay (The Scripps Research Institute Molecular Screening Center)
# TAAR1 ag = human TAAR1 agonists, primary screen, Fluo-8 calcium fluorescence, CHO RD-HGA16 cells | Trace amine-associated receptor 1 (Homo sapiens), Q96RJ0 | activation, % at 3 µM | vehicle wells 0%, saturating PEA agonist 100% | AID 624467, 2012 | 360,000 compounds, 0.99% hits;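 active means activation above the mean activation of all test compounds in the run plus 3 SD, cut at about 38% in these data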
# Target sequence (Q96RJ0 whole entry, looked up): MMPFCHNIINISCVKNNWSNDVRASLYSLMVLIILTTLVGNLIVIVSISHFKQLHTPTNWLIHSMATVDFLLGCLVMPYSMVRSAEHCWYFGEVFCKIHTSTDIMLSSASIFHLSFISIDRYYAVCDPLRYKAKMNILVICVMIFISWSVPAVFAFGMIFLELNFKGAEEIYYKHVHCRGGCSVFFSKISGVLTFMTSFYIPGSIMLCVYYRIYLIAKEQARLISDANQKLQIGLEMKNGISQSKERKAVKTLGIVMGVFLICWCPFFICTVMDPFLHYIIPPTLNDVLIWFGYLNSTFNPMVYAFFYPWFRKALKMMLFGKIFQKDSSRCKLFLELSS
#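 Test system: RD-HGA16 (CHO) cells co-expressing Gα16 and hTAAR1 / Benchmarks: DMSO vehicle as 0%, PEA at EC100 as 100% / Repeats: no replicates (n 1) / Measure: % activation from peak over basal fluorescence ratio, DMSO-to-PEA scaled / Timing: 17-24 h plating, Fluo-8 75 min 37 °C, 30 min RT / Technique: kinetic Fluo-8 calcium fluorescence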
# CHRM1 agonist = human M1 muscarinic receptor agonists, primary screen, Fluo-8 calcium fluorescence, CHO-K1 cells, HTS; Muscarinic acetylcholine receptor M1 (Homo sapiens), P11229; CHO-K1 hM1, agonist mode; 0% DMSO, 100% acetylcholine EC100; activation, % at 3 µM; 360,000 compounds, 0.33% hits; AID 588814, 2011;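 active means activation above the run's mean compound activation plus 3 SD, cut at about 16% in these data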;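 further: peak over basal fluorescence ratio within a 140 s kinetic read after compound addition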
# m5-HT2A agonist = mouse Htr2a agonists via beta-arrestin recruitment, primary screen, cell-based, luminescence; 360,000 compounds, 0.66% hits; activation, % at 7.6 µM; CHO-K1 mHTR2A beta-arrestin complementation; percent of 30 µM serotonin response; 5-hydroxytryptamine receptor 2A (Mus musculus), P35363;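 active means activation above a run cutoff, the mean activation of all tested compounds plus 3 SD, cut at about 14% in these data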;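 further: 0% = plate median of compound wells and 100% = 30 µM serotonin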
# TAAR1 antag = human TAAR1 antagonists, primary screen, Fluo-8 calcium fluorescence, CHO RD-HGA16 cells; AID 624466, 2012; antagonist; Trace amine-associated receptor 1 (Homo sapiens), Q96RJ0; 360,000 compounds, 1.5% hits; inhibition, % at 3 µM;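 active means inhibition above a per-plate cutoff, the mean inhibition of test compounds on that plate plus 3 SD, cut at about 49% in these data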;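 further: 0% = DMSO plus EC80 beta-PEA response and 100% = DMSO alone without agonist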
#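 Assay system: RD-HGA16 CHO cells with stable hTAAR1 and Gα16 / Reagent: EC80 β-phenethylamine stimulus / Doses: 3 µM, single point / Timing: dye loading 75 min at 37 °C, then 30 min room temperature / Measured by: Fluo-8 intracellular calcium dye fluorescence, real-time kinetic reads / Controls: vehicle wells and EC80 agonist wells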
# M1 antag = human M1 muscarinic receptor antagonists, primary screen, CHO-K1 cells, Fluo-8 calcium fluorescence, 1536-well; Muscarinic acetylcholine receptor M1 (Homo sapiens), P11229; CHO-K1 hM1, ACh EC80 antagonist; inhibition, % at 3 µM; 360,000 compounds, 1.3% hits;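 active means percent inhibition above its own plate's cutoff, namely the mean of that plate's compound wells plus 3 SD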;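 further: peak over basal fluorescence ratio during 140 s after agonist addition; 0% = ACh EC80 plus DMSO and 100% = DMSO alone without agonist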
# CHRM1 PAM = human M1 muscarinic receptor positive allosteric modulators, primary screen, CHO-K1 cells, Fluo-8 calcium fluorescence, 1536-well. Muscarinic acetylcholine receptor M1 (Homo sapiens), P11229. activation, % at 3 µM. AID 588819, 2011. CHO-K1 hM1, ACh EC20; 0% = ACh EC20, 100% = maximal ACh. 360,000 compounds, 0.088% hits; in the data active means activation above about 19%, passing the limit was not always enough
# TAAR1 ag confirm = human TAAR1 agonists, retest of hits, confirmation, Fluo-8 calcium fluorescence, CHO RD-HGA16 cells; shares compounds with TAAR1 ag; scaled: DMSO 0%, maximal phenethylamine 100%; activation, % at 3 µM; 2,400 compounds, 82% hits;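 active means activation above a cutoff set at the run's mean compound activation plus 3 SD, cut at about 39% in these data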
# Ga16 ag counter = nonselective calcium mobilization agonists, CHO-Ga16 cells, counter-screen for hTAAR1 agonist project, cell-based, fluorescence, CHO-Ga16 parental line | shares compounds with TAAR1 ag | Fluo-8 calcium fluorescence; normalized to maximal ATP response, DMSO zero | activation, % at 3 µM | 2,400 compounds, 50% hits | AID 651787, 2012;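 active means activation above the run cutoff, the mean activation over all tested wells plus 3 SD, cut at about 12% in these data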;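 further: 0% = DMSO wells and 100% = maximal ATP response on the peak over basal ratio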
# TAAR1 desensitize = TAAR1 desensitization by agonist hits, confirmation, counter-screen for TAAR1 agonist project, cell-based, fluorescence, tachyphylaxis; shares compounds with TAAR1 ag; inhibition, % at 3 µM; CHO RD-HGA16 hTAAR1, Fluo-8 calcium, beta-PEA response inhibition; AID 651951, 2012; 2,400 compounds, 46% hits;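 active means inhibition above the run cutoff, the mean inhibition of all test compounds plus 3 SD, cut at about 49% in these data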;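 further: beta-PEA stimulus applied at its EC80; loss of beta-PEA calcium signal after compound pretreatment read as receptor desensitization; 0% = DMSO with beta-PEA at EC80 and 100% = DMSO alone without agonist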
# Ga16 antag count = inhibition of ATP-evoked calcium response in CHO-Ga16 cells, counter-screen for TAAR1 agonist project, cell-based, fluorescence; shares compounds with TAAR1 ag; CHO-Ga16 ATP-induced calcium, Fluo-8 fluorescence; inhibition, % at 3 µM; 2,400 compounds, 39% hits;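 active means inhibition above the plate's mean compound inhibition plus 3 SD, computed per plate, cut at about 22% in these data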;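 further: 0% = EC80 ATP with DMSO and 100% = DMSO wells without ATP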
# Active calls of the source: *; · = no result shown; ! = not confirmed by another sample. Only some compounds are listed: those with a hit (about 3.9% of all), similar ones and a draw of the others.
SMILES,TAAR1 ag,CHRM1 agonist,m5-HT2A agonist,TAAR1 antag,M1 antag,CHRM1 PAM,TAAR1 ag confirm,Ga16 ag counter,TAAR1 desensitize,Ga16 antag count
CCC(C(=O)Nc1ccc(S(=O)(=O)N2CCN(C)CC2)cc1)c1ccccc1 (configuration not stated),34,10,-2,0,-5,7,·,·,·,·
NC(Cc1ccccc1)c1csc(Nc2nccc(C(F)(F)F)n2)n1 (configuration not stated),67*,6,8,20,16,-4,86*,55*,43,48*
COc1ccc(C(=O)NC(=S)NNC(=O)c2ccccc2O)cc1,80*,7,7,33,-12,13,57*,55*,22,27*
O=C(O)/C=C/C(=O)NCCCc1ccccc1,74*,-3,6,34,0,5,103*,2,78*,-2
CCCn1c(=O)c(C(=O)NNC(=O)c2ccccc2Cl)c(O)c2ccccc21,112*,30*,-3,55*,10,-16,72*,65*,36,26*
O=[N+]([O-])c1ccc2[nH]cc(S(=O)(=O)N3CCN(c4cccc(Cl)c4)CC3)c2c1,5,-4,3,9,-10,6,·,·,·,·
COc1ccc(C(c2nnnn2C2CCCC2)N2CCN(C3CCCC3)CC2)cc1OC (configuration not stated),2,0,-5,-9,-20,8,·,·,·,·
O=C(CCCOc1ccccc1)NCCc1ccccc1,·,-7,-4,·,-2,7,·,2,·,7
CCc1nc(N)c(C#N)c(-c2ccco2)c1C,81*,-7,0,-18,-2,4,4,3,2,3
O=C(Nc1ccccc1)c1nnsc1S(=O)c1ccc(Cl)cc1 (configuration not stated),68*,7,0,96*,-7,0,49*,23*,81*,38*
CN1CCC(N(C)CC(C)(C)NS(=O)(=O)c2ccccc2)CC1,1,-5,6,-16,-1,1,·,·,·,·
CC1(c2ccc(OC(F)F)cc2)NC(=O)N(/N=C/c2c(O)ccc3ccccc23)C1=O (configuration not stated),64*,-6,-3,54*,5,7,68*,48*,73*,59*
Oc1ccc(C[C@@H]2CNCCN2CCC23CC4CC(CC(C4)C2)C3)cc1,48*,-5,-1,5,10,0,62*,31*,41,42*
COc1cc(=O)oc(C=O)c1C,0,·,·,-9,·,·,·,·,·,·
NC(=O)C[C@H](NC(=O)c1ccc(Cl)cc1)C(=O)OCc1ccccc1,0,-3,2,-12,-4,4,·,·,·,·
CN(C[C@H](Cc1ccccc1)N(C[C@H](Cc1cccc2ccccc12)N(CCc1ccccc1)N=O)N=O)N=O,69*!,-1,2,-5,-4,6,46*,1,5,10
O=C(NCCc1ccco1)C(=O)NCC1OCCCN1S(=O)(=O)c1ccccc1 (configuration not stated),66*,-4,-6,24,-7,4,36,6,10,9
CC(C)(C)NC(=O)CN(C(=O)CNS(=O)(=O)c1ccc(Cl)cc1)c1ccc2c(c1)OCCO2,72*,-3,-6,6,-13,15,100*,45*,25,8
O=C(c1cccc(Cl)c1)N1CCC(N2CCC(C(=O)N3CCCC3)CC2)CC1,3,-3,0,-13,-4,4,·,·,·,·
O=C(NC1CCCc2ccccc21)c1cccc(S(=O)(=O)N2CCN(c3ccccc3)CC2)c1 (configuration not stated),47*,7,-1,-5,10,3,30,11,26,21*
Cc1cccc(C(=O)NC(=S)NNC(=O)COc2c(C)cccc2C)c1,126*,12,0,90*,5,-4,143*,119*,96*,63*
COC(=O)c1cc(NC(=O)CN2C(=O)CSC2=O)ccc1Cl,70*,-2,9,6,-14,9,5,1,-7,2
COc1ccccc1C(=O)N1CCC2CCN(C(=O)OC(C)(C)C)C2C1 (configuration not stated),1,·,·,-20,·,·,·,·,·,·
CCN(CC)c1ccc(/C=N/NC(=O)Cc2nnc(NC(=O)Nc3ccccc3)s2)cc1,57*,-7,1,21,-2,5,50*,0,36,11
O=C1Nc2ccccc2N=C(c2ccc3c(c2)OCO3)C1N(C(=O)c1ccnc2ccccc12)c1ccccc1 (configuration not stated),1,-4,-3,13,1,4,·,·,·,·
O=C(COC(=O)c1cc(Cl)ccc1O)Nc1cc(C(F)(F)F)ccc1N1CCOCC1,5,-7,0,-20,-2,-3,·,·,·,·
O=C(COC(=O)/C=C/c1ccccc1Cl)NC1CCCCCC1,49*,-2,0,53*,-1,-4,24,5,33,11
Cc1ccc(O)c(C(=O)CC(=O)c2cccc(F)c2)c1,54*,-4,2,28,-21,12,28,19*,21,22*
CCNc1nc(NC(C)(C)C)nc(SCC(N)=O)n1,5,-6,5,2,-2,0,·,·,·,·
C[C@@H]1ON(C)[C@H]2C[C@H]3c4[nH]c5cccc(-c6ccccc6F)c5c4CCN3C(=O)[C@@H]12,7,·,·,24,·,·,·,·,·,·
